From ChEMBL document CHEMBL4304792, “Cinnamonitrile Adjuvants Restore Susceptibility to β-Lactams against Methicillin-Resistant Staphylococcus aureus” (ACS Med Chem Lett, 2019)
Values after ≈ are worked out from the molar mass of the structure shown. Active and inactive are the calls of the source. The calls are words filed in the database; no cut-off is given here.

Assays:
Staphylococcus aureus [1] = assay: Potentiation of oxacillin induced antibacterial activity against Staphylococcus aureus Mu50 NRS1 assessed as oxacillin MIC at 16 uM measured after 16 to 20 hrs in presence of 2% NaCl by microdilution broth method (reference value: 256 mg/L); assay type: functional
Staphylococcus aureus [2] = assay: Potentiation of oxacillin induced antibacterial activity against Staphylococcus aureus Mu50 NRS1 assessed as oxacillin MIC at 20 uM measured after 16 to 20 hrs in presence of 2% NaCl by microdilution broth method (reference value: 256 mg/L); assay type: functional
Staphylococcus aureus [3] = assay: Potentiation of oxacillin induced antibacterial activity against Staphylococcus aureus NRS119 assessed as oxacillin MIC at 8 uM measured after 16 to 20 hrs in presence of 2% NaCl by microdilution broth method (reference value: 256 mg/L); assay type: functional
Staphylococcus aureus [4] = assay: Potentiation of oxacillin induced antibacterial activity against Staphylococcus aureus NRS384 assessed as oxacillin MIC at 20 uM measured after 16 to 20 hrs in presence of 2% NaCl by microdilution broth method (reference value: 32 mg/L); assay type: functional
Staphylococcus aureus [5] = assay: Potentiation of oxacillin induced antibacterial activity against Staphylococcus aureus NRS119 assessed as oxacillin MIC at 16 uM measured after 16 to 20 hrs in presence of 2% NaCl by microdilution broth method (reference value: 256 mg/L); assay type: functional
Staphylococcus aureus [6] = assay: Antibacterial activity against Staphylococcus aureus Mu50 NRS1 measured after 16 to 20 hrs in presence of 2% NaCl by microdilution broth method; assay type: functional
Staphylococcus aureus [7] = assay: Potentiation of oxacillin induced antibacterial activity against methicillin susceptible Staphylococcus aureus NRS72 assessed as reduction in oxacillin MIC at 20 uM measured after 16 to 20 hrs in presence of 2% NaCl by microdilution broth method; assay type: functional
Method in brief: (§1)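 Oxacillin MIC was measured against methicillin-susceptible strains with the adjuvant fixed at 20 μM. Potentiation was expressed as fold reduction of the oxacillin MIC relative to oxacillin alone.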

Staphylococcus aureus [8] = assay: Potentiation of oxacillin induced antibacterial activity against Staphylococcus aureus USA100-NRS382 assessed as oxacillin MIC at 16 uM measured after 16 to 20 hrs in presence of 2% NaCl by microdilution broth method (reference value: 64 mg/L); assay type: functional
Staphylococcus aureus [9] = assay: Antibacterial activity against Staphylococcus aureus MW2 NRS123 measured after 16 to 20 hrs in presence of 2% NaCl by microdilution broth method; assay type: functional
Staphylococcus aureus [10] = assay: Potentiation of oxacillin induced antibacterial activity against Staphylococcus aureus NRS384 assessed as oxacillin MIC at 16 uM measured after 16 to 20 hrs in presence of 2% NaCl by microdilution broth method (reference value: 32 mg/L); assay type: functional
Staphylococcus aureus [11] = assay: Potentiation of oxacillin induced antibacterial activity against Staphylococcus aureus USA200-NRS383 assessed as oxacillin MIC at 16 uM measured after 16 to 20 hrs in presence of 2% NaCl by microdilution broth method (reference value: 128 mg/L); assay type: functional
Staphylococcus aureus [12] = assay: Potentiation of oxacillin induced antibacterial activity against methicillin susceptible Staphylococcus aureus NRS11 assessed as reduction in oxacillin MIC at 20 uM measured after 16 to 20 hrs in presence of 2% NaCl by microdilution broth method; assay type: functional; method in brief: as §1
Staphylococcus aureus [13] = assay: Potentiation of oxacillin induced antibacterial activity against Staphylococcus aureus NRS70 assessed as oxacillin MIC at 20 uM measured after 16 to 20 hrs in presence of 2% NaCl by microdilution broth method (reference value: 64 mg/L); assay type: functional
Staphylococcus aureus [14] = assay: Potentiation of oxacillin induced antibacterial activity against Staphylococcus aureus USA200-NRS383 assessed as oxacillin MIC at 20 uM measured after 16 to 20 hrs in presence of 2% NaCl by microdilution broth method (reference value: 128 mg/L); assay type: functional
Staphylococcus aureus [15] = assay: Potentiation of oxacillin induced antibacterial activity against Staphylococcus aureus MRSA252 assessed as oxacillin MIC at 16 uM measured after 16 to 20 hrs in presence of 2% NaCl by microdilution broth method (reference value: 256 mg/L); assay type: functional
Staphylococcus aureus [16] = assay: Antibacterial activity against Staphylococcus aureus USA200-NRS383 measured after 16 to 20 hrs in presence of 2% NaCl by microdilution broth method; assay type: functional
Staphylococcus aureus [17] = assay: Antibacterial activity against Staphylococcus aureus NRS119 measured after 16 to 20 hrs in presence of 2% NaCl by microdilution broth method; assay type: functional
Staphylococcus aureus [18] = assay: Antibacterial activity against Staphylococcus aureus USA100-NRS382 measured after 16 to 20 hrs in presence of 2% NaCl by microdilution broth method; assay type: functional
Staphylococcus aureus [19] = assay: Potentiation of oxacillin induced antibacterial activity against Staphylococcus aureus MW2 NRS123 assessed as oxacillin MIC at 8 uM measured after 16 to 20 hrs in presence of 2% NaCl by microdilution broth method (reference value: 16 mg/L); assay type: functional
Staphylococcus aureus [20] = assay: Potentiation of oxacillin induced antibacterial activity against Staphylococcus aureus Mu50 NRS1 assessed as oxacillin MIC at 8 uM measured after 16 to 20 hrs in presence of 2% NaCl by microdilution broth method (reference value: 256 mg/L); assay type: functional
Staphylococcus aureus [21] = assay: Potentiation of oxacillin induced antibacterial activity against Staphylococcus aureus USA100-NRS382 assessed as oxacillin MIC at 20 uM measured after 16 to 20 hrs in presence of 2% NaCl by microdilution broth method (reference value: 64 mg/L); assay type: functional
Staphylococcus aureus [22] = assay: Potentiation of oxacillin induced antibacterial activity against Staphylococcus aureus NRS384 assessed as oxacillin MIC at 8 uM measured after 16 to 20 hrs in presence of 2% NaCl by microdilution broth method (reference value: 32 mg/L); assay type: functional
Staphylococcus aureus [23] = assay: Antibacterial activity against Staphylococcus aureus NRS70 measured after 16 to 20 hrs in absence of 2% NaCl by microdilution broth method
Staphylococcus aureus [24] = assay: Potentiation of oxacillin induced antibacterial activity against Staphylococcus aureus USA200-NRS383 assessed as oxacillin MIC at 8 uM measured after 16 to 20 hrs in presence of 2% NaCl by microdilution broth method (reference value: 128 mg/L); assay type: functional
Staphylococcus aureus [25] = assay: Antibacterial activity against Staphylococcus aureus NRS384 measured after 16 to 20 hrs in presence of 2% NaCl by microdilution broth method; assay type: functional
Staphylococcus aureus [26] = assay: Potentiation of oxacillin induced antibacterial activity against methicillin susceptible Staphylococcus aureus NRS77 assessed as reduction in oxacillin MIC at 20 uM measured after 16 to 20 hrs in presence of 2% NaCl by microdilution broth method; assay type: functional; method in brief: as §1
HeLa = assay: Cytotoxicity against human HeLa cells by XTT assay; assay type: cell-based
Method in brief: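 HeLa human cervical cancer cells were exposed to the compounds. Viability was read by XTT colorimetric assay, and IC50 was reported in μM and mg·L–1.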

Staphylococcus aureus [27] = assay: Antibacterial activity against Staphylococcus aureus MRSA252 measured after 16 to 20 hrs in presence of 2% NaCl by microdilution broth method; assay type: functional
Staphylococcus aureus [28] = assay: Potentiation of oxacillin induced antibacterial activity against Staphylococcus aureus MW2 NRS123 assessed as oxacillin MIC at 20 uM measured after 16 to 20 hrs in presence of 2% NaCl by microdilution broth method (reference value: 16 mg/L); assay type: functional

Compound	MIC (Staphylococcus aureus [1])	MIC (Staphylococcus aureus [2])	MIC (Staphylococcus aureus [3])	MIC (Staphylococcus aureus [4])	MIC (Staphylococcus aureus [5])	MIC (Staphylococcus aureus [6])	MIC (Staphylococcus aureus [8])	MIC (Staphylococcus aureus [9])	MIC (Staphylococcus aureus [10])	MIC (Staphylococcus aureus [13])	MIC (Staphylococcus aureus [15])	MIC (Staphylococcus aureus [16])	MIC (Staphylococcus aureus [17])	MIC (Staphylococcus aureus [18])	MIC (Staphylococcus aureus [19])	MIC (Staphylococcus aureus [20])	MIC (Staphylococcus aureus [21])	MIC (Staphylococcus aureus [22])	fold change (FC) (Staphylococcus aureus [7])	fold change (FC) (Staphylococcus aureus [12])	other results
CS(=O)(=O)/C(C#N)=C/c1c(F)ccc(Cc2ccc(Cl)c(Cl)c2)c1F	4 µg/mL	≤ 0.03 µg/mL	4 µg/mL	≤ 0.03 µg/mL	1 µg/mL	16 µg/mL	1 µg/mL	16 µg/mL	0.5 µg/mL	Active	256 µg/mL	16 µg/mL	16 µg/mL	16 µg/mL	≥ 16 µg/mL	16 µg/mL	≤ 0.03 µg/mL	32 µg/mL	2 - 10	2 - 10	MIC (Staphylococcus aureus [11]): ≥ 128 µg/mL; MIC (Staphylococcus aureus [13]; record 2): ≤ 0.03 µg/mL; MIC (Staphylococcus aureus [14]): ≥ 128 µg/mL; MIC (Staphylococcus aureus [23]): 8 µg/mL (≈ 19.9 µM); MIC (Staphylococcus aureus [24]): ≥ 128 µg/mL; MIC (Staphylococcus aureus [25]): 16 µg/mL; fold change (FC) (Staphylococcus aureus [26]): 2 - 10; IC50 (HeLa): 92 µM; MIC (Staphylococcus aureus [27]): 16 µg/mL; MIC (Staphylococcus aureus [28]): ≤ 0.03 µg/mL
CS(=O)(=O)/C(C#N)=C/c1cc(Cc2ccc(Cl)c(Cl)c2)ccc1OC(F)(F)F	0.12 µg/mL	≤ 0.03 µg/mL	0.06 µg/mL	≤ 0.03 µg/mL	0.03 µg/mL	32 µg/mL	0.06 µg/mL	≥ 64 µg/mL	0.03 µg/mL	Active	≤ 0.03 µg/mL	32 µg/mL	8 µg/mL	≥ 64 µg/mL	0.5 µg/mL	8 µg/mL	≤ 0.03 µg/mL	0.25 µg/mL	2 - 10	2 - 10	MIC (Staphylococcus aureus [13]; record 2): ≤ 0.03 µg/mL; MIC (Staphylococcus aureus [23]): 8 µg/mL (≈ 17.8 µM); MIC (Staphylococcus aureus [24]): ≥ 128 µg/mL; MIC (Staphylococcus aureus [25]): 16 µg/mL; fold change (FC) (Staphylococcus aureus [26]): 2 - 10; IC50 (HeLa): 73 µM; MIC (Staphylococcus aureus [27]): 8 µg/mL; MIC (Staphylococcus aureus [28]): ≤ 0.03 µg/mL
CS(=O)(=O)/C(C#N)=C/c1cc(-c2ccc(Cl)c(Cl)c2)ccc1F	16 µg/mL	2 µg/mL	32 µg/mL	4 µg/mL	0.5 µg/mL	16 µg/mL	2 µg/mL	16 µg/mL	8 µg/mL	0.12 µg/mL	128 µg/mL	16 µg/mL	16 µg/mL	32 µg/mL	1 µg/mL	128 µg/mL	1 µg/mL	8 µg/mL	2 - 10	2 - 10	MIC (Staphylococcus aureus [11]): ≥ 128 µg/mL; MIC (Staphylococcus aureus [14]): ≥ 128 µg/mL; MIC (Staphylococcus aureus [23]): 16 µg/mL (≈ 43.2 µM); MIC (Staphylococcus aureus [24]): ≥ 128 µg/mL; MIC (Staphylococcus aureus [25]): 16 µg/mL; fold change (FC) (Staphylococcus aureus [26]): 2 - 10; IC50 (HeLa): 130 µM; MIC (Staphylococcus aureus [27]): 16 µg/mL; MIC (Staphylococcus aureus [28]): 2 µg/mL

Second part, led by results:

MIC (Staphylococcus aureus [1])	MIC (Staphylococcus aureus [2])	MIC (Staphylococcus aureus [3])	MIC (Staphylococcus aureus [4])	MIC (Staphylococcus aureus [5])	MIC (Staphylococcus aureus [6])	MIC (Staphylococcus aureus [8])	MIC (Staphylococcus aureus [9])	MIC (Staphylococcus aureus [10])	MIC (Staphylococcus aureus [13])	MIC (Staphylococcus aureus [15])	MIC (Staphylococcus aureus [16])	MIC (Staphylococcus aureus [17])	MIC (Staphylococcus aureus [18])	MIC (Staphylococcus aureus [19])	MIC (Staphylococcus aureus [20])	MIC (Staphylococcus aureus [21])	MIC (Staphylococcus aureus [22])	Compound	fold change (FC) (Staphylococcus aureus [7])	fold change (FC) (Staphylococcus aureus [12])	other results
0.03 µg/mL	≤ 0.03 µg/mL	16 µg/mL	0.06 µg/mL	0.5 µg/mL	16 µg/mL	0.25 µg/mL	16 µg/mL	0.12 µg/mL	≤ 0.03 µg/mL	128 µg/mL	16 µg/mL	16 µg/mL	16 µg/mL	0.5 µg/mL	128 µg/mL	0.12 µg/mL	0.5 µg/mL	N#C/C(=C\c1cc(Cc2ccc(Cl)c(Cl)c2)ccc1F)S(=O)(=O)c1ccccn1	2 - 10	2 - 10	MIC (Staphylococcus aureus [11]): ≥ 128 µg/mL; MIC (Staphylococcus aureus [14]): ≥ 128 µg/mL; MIC (Staphylococcus aureus [23]): 16 µg/mL (≈ 35.8 µM); MIC (Staphylococcus aureus [24]): ≥ 128 µg/mL; MIC (Staphylococcus aureus [25]): 16 µg/mL; fold change (FC) (Staphylococcus aureus [26]): 2 - 10; IC50 (HeLa): 87 µM; MIC (Staphylococcus aureus [27]): 16 µg/mL; MIC (Staphylococcus aureus [28]): 0.25 µg/mL
4 µg/mL	1 µg/mL	0.5 µg/mL	0.06 µg/mL	1 µg/mL	≥ 64 µg/mL	1 µg/mL	≥ 64 µg/mL	0.25 µg/mL	≤ 0.03 µg/mL	256 µg/mL	≥ 64 µg/mL	16 µg/mL	≥ 64 µg/mL	4 µg/mL	8 µg/mL	0.25 µg/mL	2 µg/mL	CS(=O)(=O)/C(C#N)=C/c1cc(Cc2ccc(Cl)c(Cl)c2)ccc1F	2 - 10	2 - 10	MIC (Staphylococcus aureus [11]): ≥ 128 µg/mL; MIC (Staphylococcus aureus [14]): ≥ 128 µg/mL; MIC (Staphylococcus aureus [23]): 8 µg/mL (≈ 20.8 µM); MIC (Staphylococcus aureus [24]): ≥ 128 µg/mL; MIC (Staphylococcus aureus [25]): 32 µg/mL; fold change (FC) (Staphylococcus aureus [26]): 2 - 10; IC50 (HeLa): 125 µM; MIC (Staphylococcus aureus [27]): 32 µg/mL; MIC (Staphylococcus aureus [28]): ≤ 0.03 µg/mL
